In ChEMBL document CHEMBL4689842, “EUbOPEN Chemogenomics Library wave 1” (2021):

Key:
Assay type in all cases: toxicity, cell-based
Fibroblast [1] = test: Multiplex assay against human fibroblast
In short: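 Hoechst33342, BioTracker Green Microtubule Cytoskeleton Dye, MitoTracker Red and Annexin V Alexa Fluor 680 were added to live cells at seeding, and imaging on a CQ1 microscope at 37°C and 5% CO2 followed compound addition. Gating by CellPathfinder machine learning separated cells into Hoechst high-intensity objects or normal cells, then normal cells into healthy, pyknosed or fragmented nuclei, then pyknosed cells into mitotic or apoptotic. Per cents of healthy-nucleus cells are reported for the tubulin, mitochondrial-mass and membrane-permeability phenotypes.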

Fibroblast [2] = test: Incucyte cell viability with human fibroblast; conditions: 10 µM, compound concentration 10 uM; also: filed as whole numbers so only -1 and 0 and 1 occur
U2OS = test: Incucyte cell viability with U2OS; conditions: human, 10 µM, compound concentration 10 uM; also: filed as whole numbers so only -1 and 0 and 1 occur
[3] = 12 h, 1 µM, compound concentration 1 uM, replicate 1
[4] = 12 h, 1 µM, compound concentration 1 uM, replicate 2
[5] = 12 h, 10 µM, compound concentration 10 uM, replicate 1
[6] = 12 h, 10 µM, compound concentration 10 uM, replicate 2
[7] = 24 h, 1 µM, compound concentration 1 uM, replicate 1
[8] = 24 h, 1 µM, compound concentration 1 uM, replicate 2
[9] = 24 h, 10 µM, compound concentration 10 uM, replicate 1
[10] = 24 h, 10 µM, compound concentration 10 uM, replicate 2
[11] = 48 h, 1 µM, compound concentration 1 uM, replicate 1
[12] = 48 h, 1 µM, compound concentration 1 uM, replicate 2
[13] = 48 h, 10 µM, compound concentration 10 uM, replicate 1
[14] = 48 h, 10 µM, compound concentration 10 uM, replicate 2
[15] = 0 h, replicate number 1, timepoint 0 hours
[16] = 6 h, replicate number 1, timepoint 6 hours
[17] = 12 h, replicate number 1, timepoint 12 hours
[18] = 12 h, replicate number 2, timepoint 12 hours
[19] = 18 h, replicate number 1, timepoint 18 hours
[20] = 24 h, replicate number 1, timepoint 24 hours

In the case of `C=CC(=O)Nc1cc(-n2c(=O)ccc3cnc4ccc(-c5ccc(NS(C)(=O)=O)cc5)cc4c32)ccc1C`, the “Population Apoptotic (%)” value (Fibroblast [1]; [3]) is reported as 52%, the “Population Fragmented Nuclei (%)” value (Fibroblast [1]; [3]) is reported as 37% and the “Population Healthy Nuclei (%)” value (Fibroblast [1]; [3]) is reported as 32%. For the same compound, the “Population Hoechst High Intensity Objects (%)” value (Fibroblast [1]; [3]) was 7%, the “Population Membrane Permeable-Phenotype (%)” value (Fibroblast [1]; [3]) was 15% and the “Population Mitochondria Different-Phenotype (%)” value (Fibroblast [1]; [3]) was 3%. For the same compound, the “Population Mitotic Cells (%)” value (Fibroblast [1]; [3]) was 47%, the “Population Normal (%)” value (Fibroblast [1]; [3]) was 92% and the “Population Pyknosed Nuclei (%)” value (Fibroblast [1]; [3]) was 29%. The “Population Tubulin-Different-Phenotype (%)” value (Fibroblast [1]; [3]) was 30%, the “Total Cell Count” value (Fibroblast [1]; [3]) was 85 and the “Population Apoptotic (%)” value (Fibroblast [1]; [4]) was 33%. The “Population Fragmented Nuclei (%)” value (Fibroblast [1]; [4]) was 10%, the “Population Healthy Nuclei (%)” value (Fibroblast [1]; [4]) was 77% and the “Population Membrane Permeable-Phenotype (%)” value (Fibroblast [1]; [4]) was 0%. For the same compound, the “Population Mitochondria Different-Phenotype (%)” value (Fibroblast [1]; [4]) was 10%, the “Population Mitotic Cells (%)” value (Fibroblast [1]; [4]) was 66% and the “Population Pyknosed Nuclei (%)” value (Fibroblast [1]; [4]) was 12%. The “Population Tubulin-Different-Phenotype (%)” value (Fibroblast [1]; [4]) was 10%, the “Total Cell Count” value (Fibroblast [1]; [4]) was 53 and the “Population Apoptotic (%)” value (Fibroblast [1]; [5]) was 51%. For the same compound, the “Population Fragmented Nuclei (%)” value (Fibroblast [1]; [5]) was 30%, the “Population Healthy Nuclei (%)” value (Fibroblast [1]; [5]) was 39% and the “Population Hoechst High Intensity Objects (%)” value (Fibroblast [1]; [5]) was 8%. The “Population Membrane Permeable-Phenotype (%)” value (Fibroblast [1]; [5]) was 32%, the “Population Mitochondria Different-Phenotype (%)” value (Fibroblast [1]; [5]) was 13% and the “Population Mitotic Cells (%)” value (Fibroblast [1]; [5]) was 48%. For the same compound, the “Population Normal (%)” value (Fibroblast [1]; [5]) was 91%, the “Population Pyknosed Nuclei (%)” value (Fibroblast [1]; [5]) was 30% and the “Population Tubulin-Different-Phenotype (%)” value (Fibroblast [1]; [5]) was 55%. For the same compound, the “Total Cell Count” value (Fibroblast [1]; [5]) was 120, the “Population Apoptotic (%)” value (Fibroblast [1]; [6]) was 76% and the “Population Fragmented Nuclei (%)” value (Fibroblast [1]; [6]) was 8%. For the same compound, the “Population Healthy Nuclei (%)” value (Fibroblast [1]; [6]) was 54%, the “Population Hoechst High Intensity Objects (%)” value (Fibroblast [1]; [6]) was 9% and the “Population Membrane Permeable-Phenotype (%)” value (Fibroblast [1]; [6]) was 12%. For the same compound, the “Population Mitochondria Different-Phenotype (%)” value (Fibroblast [1]; [6]) was 56%, the “Population Mitotic Cells (%)” value (Fibroblast [1]; [6]) was 23% and the “Population Normal (%)” value (Fibroblast [1]; [6]) was 90%. For the same compound, the “Population Pyknosed Nuclei (%)” value (Fibroblast [1]; [6]) was 36%, the “Population Tubulin-Different-Phenotype (%)” value (Fibroblast [1]; [6]) was 52% and the “Total Cell Count” value (Fibroblast [1]; [6]) was 51. For the same compound, the “Population Apoptotic (%)” value (Fibroblast [1]; [7]) was 54%, the “Population Fragmented Nuclei (%)” value (Fibroblast [1]; [7]) was 23% and the “Population Healthy Nuclei (%)” value (Fibroblast [1]; [7]) was 44%. For the same compound, the “Population Hoechst High Intensity Objects (%)” value (Fibroblast [1]; [7]) was 11%, the “Population Membrane Permeable-Phenotype (%)” value (Fibroblast [1]; [7]) was 22% and the “Population Mitochondria Different-Phenotype (%)” value (Fibroblast [1]; [7]) was 16%. The “Population Mitotic Cells (%)” value (Fibroblast [1]; [7]) was 45%, the “Population Normal (%)” value (Fibroblast [1]; [7]) was 88% and the “Population Pyknosed Nuclei (%)” value (Fibroblast [1]; [7]) was 31%. For the same compound, the “Population Tubulin-Different-Phenotype (%)” value (Fibroblast [1]; [7]) was 38%, the “Total Cell Count” value (Fibroblast [1]; [7]) was 78 and the “Population Apoptotic (%)” value (Fibroblast [1]; [8]) was 55%. For the same compound, the “Population Fragmented Nuclei (%)” value (Fibroblast [1]; [8]) was 11%, the “Population Healthy Nuclei (%)” value (Fibroblast [1]; [8]) was 76% and the “Population Hoechst High Intensity Objects (%)” value (Fibroblast [1]; [8]) was 2%. For the same compound, the “Population Membrane Permeable-Phenotype (%)” value (Fibroblast [1]; [8]) was 3%, the “Population Mitochondria Different-Phenotype (%)” value (Fibroblast [1]; [8]) was 15% and the “Population Mitotic Cells (%)” value (Fibroblast [1]; [8]) was 44%. The “Population Normal (%)” value (Fibroblast [1]; [8]) was 97%, the “Population Pyknosed Nuclei (%)” value (Fibroblast [1]; [8]) was 11% and the “Population Tubulin-Different-Phenotype (%)” value (Fibroblast [1]; [8]) was 22%. The “Total Cell Count” value (Fibroblast [1]; [8]) was 79, the “Population Apoptotic (%)” value (Fibroblast [1]; [9]) was 50% and the “Population Fragmented Nuclei (%)” value (Fibroblast [1]; [9]) was 36%. For the same compound, the “Population Healthy Nuclei (%)” value (Fibroblast [1]; [9]) was 39%, the “Population Hoechst High Intensity Objects (%)” value (Fibroblast [1]; [9]) was 9% and the “Population Membrane Permeable-Phenotype (%)” value (Fibroblast [1]; [9]) was 35%. For the same compound, the “Population Mitochondria Different-Phenotype (%)” value (Fibroblast [1]; [9]) was 5%, the “Population Mitotic Cells (%)” value (Fibroblast [1]; [9]) was 50% and the “Population Normal (%)” value (Fibroblast [1]; [9]) was 90%. The “Population Pyknosed Nuclei (%)” value (Fibroblast [1]; [9]) was 23%, the “Population Tubulin-Different-Phenotype (%)” value (Fibroblast [1]; [9]) was 50% and the “Total Cell Count” value (Fibroblast [1]; [9]) was 141. The “Population Apoptotic (%)” value (Fibroblast [1]; [10]) was 84%, the “Population Fragmented Nuclei (%)” value (Fibroblast [1]; [10]) was 21% and the “Population Healthy Nuclei (%)” value (Fibroblast [1]; [10]) was 32%. For the same compound, the “Population Hoechst High Intensity Objects (%)” value (Fibroblast [1]; [10]) was 5%, the “Population Membrane Permeable-Phenotype (%)” value (Fibroblast [1]; [10]) was 22% and the “Population Mitochondria Different-Phenotype (%)” value (Fibroblast [1]; [10]) was 50%. The “Population Mitotic Cells (%)” value (Fibroblast [1]; [10]) was 15%, the “Population Normal (%)” value (Fibroblast [1]; [10]) was 94% and the “Population Pyknosed Nuclei (%)” value (Fibroblast [1]; [10]) was 46%. For the same compound, the “Population Tubulin-Different-Phenotype (%)” value (Fibroblast [1]; [10]) was 33%, the “Total Cell Count” value (Fibroblast [1]; [10]) was 59 and the “Population Apoptotic (%)” value (Fibroblast [1]; [11]) was 61%. The “Population Fragmented Nuclei (%)” value (Fibroblast [1]; [11]) was 32%, the “Population Healthy Nuclei (%)” value (Fibroblast [1]; [11]) was 43% and the “Population Hoechst High Intensity Objects (%)” value (Fibroblast [1]; [11]) was 6%. For the same compound, the “Population Membrane Permeable-Phenotype (%)” value (Fibroblast [1]; [11]) was 25%, the “Population Mitochondria Different-Phenotype (%)” value (Fibroblast [1]; [11]) was 3% and the “Population Mitotic Cells (%)” value (Fibroblast [1]; [11]) was 38%. For the same compound, the “Population Normal (%)” value (Fibroblast [1]; [11]) was 93%, the “Population Pyknosed Nuclei (%)” value (Fibroblast [1]; [11]) was 24% and the “Population Tubulin-Different-Phenotype (%)” value (Fibroblast [1]; [11]) was 34%. For the same compound, the “Total Cell Count” value (Fibroblast [1]; [11]) was 79, the “Population Apoptotic (%)” value (Fibroblast [1]; [12]) was 0% and the “Population Fragmented Nuclei (%)” value (Fibroblast [1]; [12]) was 28%. The “Population Healthy Nuclei (%)” value (Fibroblast [1]; [12]) was 65%, the “Population Hoechst High Intensity Objects (%)” value (Fibroblast [1]; [12]) was 12% and the “Population Membrane Permeable-Phenotype (%)” value (Fibroblast [1]; [12]) was 19%. For the same compound, the “Population Mitochondria Different-Phenotype (%)” value (Fibroblast [1]; [12]) was 7%, the “Population Mitotic Cells (%)” value (Fibroblast [1]; [12]) was 100% and the “Population Normal (%)” value (Fibroblast [1]; [12]) was 87%. For the same compound, the “Population Pyknosed Nuclei (%)” value (Fibroblast [1]; [12]) was 6%, the “Population Tubulin-Different-Phenotype (%)” value (Fibroblast [1]; [12]) was 21% and the “Total Cell Count” value (Fibroblast [1]; [12]) was 72. The “Population Apoptotic (%)” value (Fibroblast [1]; [13]) was 78%, the “Population Fragmented Nuclei (%)” value (Fibroblast [1]; [13]) was 39% and the “Population Healthy Nuclei (%)” value (Fibroblast [1]; [13]) was 43%. The “Population Hoechst High Intensity Objects (%)” value (Fibroblast [1]; [13]) was 18%, the “Population Membrane Permeable-Phenotype (%)” value (Fibroblast [1]; [13]) was 29% and the “Population Mitochondria Different-Phenotype (%)” value (Fibroblast [1]; [13]) was 4%. For the same compound, the “Population Mitotic Cells (%)” value (Fibroblast [1]; [13]) was 21%, the “Population Normal (%)” value (Fibroblast [1]; [13]) was 81% and the “Population Pyknosed Nuclei (%)” value (Fibroblast [1]; [13]) was 17%. For the same compound, the “Population Tubulin-Different-Phenotype (%)” value (Fibroblast [1]; [13]) was 56%, the “Total Cell Count” value (Fibroblast [1]; [13]) was 135 and the “Population Apoptotic (%)” value (Fibroblast [1]; [14]) was 100%. For the same compound, the “Population Fragmented Nuclei (%)” value (Fibroblast [1]; [14]) was 56%, the “Population Healthy Nuclei (%)” value (Fibroblast [1]; [14]) was 42% and the “Population Hoechst High Intensity Objects (%)” value (Fibroblast [1]; [14]) was 15%. For the same compound, the “Population Membrane Permeable-Phenotype (%)” value (Fibroblast [1]; [14]) was 33%, the “Population Mitochondria Different-Phenotype (%)” value (Fibroblast [1]; [14]) was 1% and the “Population Mitotic Cells (%)” value (Fibroblast [1]; [14]) was 0%. The “Population Normal (%)” value (Fibroblast [1]; [14]) was 85%, the “Population Pyknosed Nuclei (%)” value (Fibroblast [1]; [14]) was 0% and the “Population Tubulin-Different-Phenotype (%)” value (Fibroblast [1]; [14]) was 50%. The “Total Cell Count” value (Fibroblast [1]; [14]) was 140, the “Growth Rate” value (Fibroblast [2]; [15]) was 0 and the “Growth Rate” value (Fibroblast [2]; [16]) was 1. For the same compound, the “Growth Rate” value (Fibroblast [2]; 6 h, replicate number 2, timepoint 6 hours) was 0, the “Growth Rate” value (Fibroblast [2]; [17]) was 1 and the “Growth Rate” value (Fibroblast [2]; [18]) was 0. The “Growth Rate” value (Fibroblast [2]; [19]) was 1, the “Growth Rate” value (Fibroblast [2]; 18 h, replicate number 2, timepoint 18 hours) was 0 and the “Growth Rate” value (Fibroblast [2]; [20]) was 1. The “Growth Rate” value (Fibroblast [2]; 24 h, replicate number 2, timepoint 24 hours) was 0, the “Growth Rate” value (U2OS; [15]) was 0 and the “Growth Rate” value (U2OS; 0 h, replicate number 2, timepoint 0 hours) was 1. The “Growth Rate” value (U2OS; [16]) was 1, the “Growth Rate” value (U2OS; [17]) was 1 and the “Growth Rate” value (U2OS; [18]) was 0. For the same compound, the “Growth Rate” value (U2OS; [19]) was 0 and the “Growth Rate” value (U2OS; [20]) was 0.
